Screening results deposited in PubChem by The Scripps Research Institute Molecular Screening Center.
Only some compounds are listed: those with a hit (about 3.1% of all), similar ones and a draw of the others.
CHO parental Ca: counter-screen for OX1R antagonists: effect in parental CHO cells; parental CHO-K1, ATP-induced calcium, Fluo-8 fluorescence; inhibition, % at 5.6 µM; hit rate 0.63% among 330,000;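 active means inhibition above that plate's mean sample inhibition plus 3 SD, cut at about 26% in these data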;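 further: 0% = ATP-challenged DMSO wells and 100% = DMSO wells without ATP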
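Assay system: parental CHO cells; Read-out basis: percent inhibition of ATP-evoked calcium rise, normalized to controls; Benchmarks: ATP and no-ATP DMSO wells; Compound dosing: single nominal dose of 5.6 µM per compound; Signal: Fluo-8 calcium dye fluorescence; Also added: ATP as calcium-mobilizing challenge; Repeats: singlicate.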
GalR3 antagonist: blocks the human galanin receptor 3; O60755; HEK293 GalR3-CNG cAMP membrane potential fluorescence; galR3 body fused to GalR1 C-terminus; inhibition, % at 3 µM; hit rate 0.44% among 360,000; AID 651719;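 active means inhibition above the screen-wide average plus 3 SD, cut at about 13% in these data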;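 further: forskolin and galanin both at EC90 stimulate the cells; cAMP rise reported by CNG channel membrane potential dye signal; 0% = forskolin plus galanin with DMSO and 100% = forskolin alone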
OX1R antag-1: antagonists of human orexin 1 receptor (OX1R). O43613. OX1R-expressing cells, FRET antagonist read-out. inhibition, % at 6.6 µM. hit rate 1.8% among 330,000. AID 485270; in the data active means inhibition mostly above about 38%, no sharp cut-off; inactive means mostly below about 40%;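 further: 0% = agonist challenge alone and 100% = reference antagonist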
Target sequence (O43613 whole entry, looked up): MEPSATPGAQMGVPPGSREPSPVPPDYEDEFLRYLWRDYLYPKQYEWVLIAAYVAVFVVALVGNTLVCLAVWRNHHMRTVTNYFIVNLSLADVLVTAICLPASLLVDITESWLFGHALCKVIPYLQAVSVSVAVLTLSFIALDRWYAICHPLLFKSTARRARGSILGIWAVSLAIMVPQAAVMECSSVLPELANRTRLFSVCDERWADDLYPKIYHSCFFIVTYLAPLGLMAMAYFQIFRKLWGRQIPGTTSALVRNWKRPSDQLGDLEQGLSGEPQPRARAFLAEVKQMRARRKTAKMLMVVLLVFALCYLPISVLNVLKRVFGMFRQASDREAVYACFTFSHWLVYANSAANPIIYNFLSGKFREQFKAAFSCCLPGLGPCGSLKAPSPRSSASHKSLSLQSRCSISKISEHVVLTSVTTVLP
GPR7 antagonist: blocks human GPR7 receptor signaling. GPR7-expressing cells, fluorescence antagonist assay. inhibition, % at 4.4 µM. hit rate 1.1% among 290,000; in the data active means inhibition above about 16%, passing the limit was not always enough;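 further: cells stimulated with the agonist NPW; 0% = agonist with vehicle and 100% = vehicle without agonist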
OX1R antag-2: antagonists of human orexin 1 receptor; CHO/OX1R cells, Fluo-8 calcium fluorescence, orexin A; O43613; hit rate 0.43% among 330,000; inhibition, % at 5 µM;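 active means inhibition above its plate's threshold, mean inhibition of all tested compounds on the plate plus 3 SD, cut at about 37% in these data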;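 further: 0% = orexin A challenge wells and 100% = SB-334867-A antagonist wells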
GPR7 antag conf: human GPR7 antagonism, confirmation assay; shares compounds with GPR7 antagonist; GPR7-expressing cells, calcium fluorescence antagonist mode; inhibition, % at 4.4 µM; hit rate 52% among 2,400; AID 1952; in the data active means inhibition above about 24%;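 further: stimulated with the GPR7 agonist NPW; 0% = agonist plus vehicle and 100% = vehicle alone without agonist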
MCHR1 antagonist: MCHR1 (human) antagonism in GPR7 counter-screen; MCHR1-expressing cells, fluorescence antagonist assay; AID 2148; shares compounds with GPR7 antagonist; inhibition, % at 4.4 µM; hit rate 62% among 2,400; in the data active means inhibition above about 22%;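 further: 0% = vehicle with agonist and 100% = vehicle without agonist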
* = called active by the depositor; / = no result given.

SMILES | CHO parental Ca | GalR3 antagonist | OX1R antag-1 | GPR7 antagonist | OX1R antag-2 | GPR7 antag conf | MCHR1 antagonist
CN(C)CCCNc1cc(C(C)(C)C)nc2c(-c3ccccc3)cnn12 | 27.4 | -6.6 | 4.3 | 67.1* | 8.4 | 66.2* | 67.2*
COc1ccc(/C=N/NC(=O)c2cc(-c3cccn3C)n[nH]2)cc1OC | -5.7 | 3.0 | 24.2 | -2.1 | -10.2 | / | /
CC(=O)c1ccc(NC(=O)Nc2cccc(Cl)c2)cc1 | 37.6* | -6.4 | 72.0* | 28.7* | 35.4 | 36.8* | 67.3*
O=C(NC1CCCCC1)C(c1ccc(F)cc1)N(Cc1ccco1)C(=O)c1ccccn1 (stereo unspecified) | -11.2 | -7.0 | 14.8 | 25.6* | -21.1 | 6.2 | 12.4
O=C(Cc1ccc([N+](=O)[O-])cc1)OCc1ccc([N+](=O)[O-])cc1 | 10.3 | -7.3 | 18.1 | 43.8* | 7.7 | 29.0* | 63.6*
CCCOc1ccc(C(=O)NNC(=S)NC(=O)c2ccccc2)cc1 | 56.0* | -9.8 | 0.2 | 41.8* | 77.8* | 59.7* | 62.2*
CSCC[C@H](NC(=O)c1cccc(S(=O)(=O)N2CCCCC2)c1)c1nc2ccccc2[nH]1 | -15.0 | -2.4 | 17.0 | / | -20.7 | / | /
COC(=O)c1ccc(-n2nnnc2SCc2ccccc2OC)cc1 | -7.9 | -3.6 | 24.2 | 38.3* | -20.5 | 36.7* | 60.9*
Cc1cc(C)n(-c2nc(NCCN(C)C)c3c4c(sc3n2)CCCC4)n1 | -13.2 | 0.8 | 6.1 | 24.2* | 3.8 | 26.7* | 29.9*
C#CCOc1ccc2c3c(c(=O)oc2c1)CCCC3 | -7.1 | -8.9 | -2.4 | -2.0 | -20.1 | / | /
COc1ccc(-c2ccc(SCC(=O)c3cccs3)nn2)cc1 | -16.4 | -1.4 | 50.4 | 0.8 | -17.3 | / | /
O=C(Nc1ccccc1F)c1ccc2sc([C@H]3C[C@H](O)[C@@H](CO)O3)nc2c1 | / | -9.5 | / | / | / | / | /
CC(C)C[C@H](NC(=O)C1CCCC1)C(=O)N1CCC[C@H]1C(=O)NCc1ccccc1 | / | -6.8 | / | / | / | / | /
N#CC(C#N)=C1C=C2C=C(N3CCCCC3)CCC2CC1 (stereo unspecified) | 101.5* | / | 42.4 | 74.3* | 106.1* | 93.0* | 109.2*
CC(=O)c1cc(-c2ccccc2)n(CCC(=O)NC2CCC(C)CC2)c1C (stereo unspecified) | -24.4 | -1.7 | 16.7 | 23.1* | -7.5 | 4.8 | -4.8
COc1ccc(OC)c(/C=C/c2[nH]c(=O)[nH]c(=O)c2[N+](=O)[O-])c1 | / | 0.4 | / | 3.3 | / | / | /
COc1cc(OC)cc(C(=O)N[C@H](C(=O)OCC(=O)Nc2ccc(F)c(F)c2)C(C)C)c1 | -18.2 | 9.5 | 14.1 | 21.3* | -31.4 | 33.7* | 48.3*
O=c1c(/C=N/O)coc2ccc3ccccc3c12 | -5.5 | -3.3 | 37.2 | 27.2* | 6.0 | 2.2 | 14.3
CN(c1ccccc1)S(=O)(=O)c1ccc(C(=O)NCCc2ccc(F)cc2)cc1 | -10.1 | -11.6 | 13.5 | 26.5* | -22.5 | 22.6 | 18.3
Cc1cc2nc(-c3ccc(SCc4ccc(C#N)cc4)nc3)[nH]c2cc1C | 4.6 | -2.5 | 53.4 | 33.2* | 2.6 | 55.3* | 66.0*
COc1ccccc1CN(C)C(=O)c1ccc(S(=O)(=O)NCc2ccco2)cc1 | -9.0 | -1.6 | 14.1 | / | 3.3 | / | /
Cc1cccc(N(CC(=O)NCCSCc2ccco2)S(=O)(=O)c2ccccc2)c1 | -11.0 | -4.8 | 58.5 | -1.5 | 32.1 | / | /
Cc1cc(Br)cn2c(Cc3ccccc3C(F)(F)F)c(-c3ccccc3)nc12 | / | -6.5 | / | / | / | / | /
Cc1cccc(N2CCN(S(=O)(=O)c3ccc4c(c3)C(C)(C)C(=O)N4C)CC2C)c1 (stereo unspecified) | -7.8 | -3.5 | 6.0 | -2.4 | -12.7 | / | /
CC(C)C[C@H](NC(=O)c1nccs1)C(=O)N1CCC[C@H]1C(=O)NCc1ccccc1 | / | 0.2 | / | / | / | / | /
COc1cc(N2CCCC2)c(OC)cc1/C=C1/NC(=S)NC1=O | 32.0* | -10.4 | 25.4 | 32.0* | 63.5* | 41.2* | 36.1*
O=C(Nc1cccc(S(=O)(=O)N2CCCCC2)c1)c1ccccc1NS(=O)(=O)c1ccc(F)cc1 | -3.1 | -5.5 | 49.6 | -3.2 | 15.0 | / | /
Cc1cccc(C(=O)NC(=S)NNC(=O)c2ccc(Cl)cc2)c1 | 64.4* | -3.5 | -6.7 | 32.0* | 74.7* | 57.6* | 50.5*
